Reference: ChEMBL document CHEMBL4190321, “Novel 4/3-((4-oxo-5-(2-oxoindolin-3-ylidene)thiazolidin-2-ylidene)amino) benzenesulfonamides: Synthesis, carbonic anhydrase inhibitory activity, anticancer activity and molecular modelling studies” (Eur J Med Chem, 2017)

Tests used:
Carbonic anhydrase 9 = Carbonic anhydrase 9 (Homo sapiens, UniProt Q16790); experiment: Inhibition of human transmembrane carbonic anhydrase 9 by stopped-flow CO2 hydrase assay
MCF7 [1] = experiment: Antiproliferative activity against human MCF7 cells by MTT assay
Caco-2 = experiment: Antiproliferative activity against human Caco2 cells by MTT assay
Carbonic anhydrase 4 = Carbonic anhydrase 4 (Homo sapiens, UniProt P22748); experiment: Inhibition of human transmembrane carbonic anhydrase 4 by stopped-flow CO2 hydrase assay
Carbonic anhydrase 4, sequence (P22748 whole entry): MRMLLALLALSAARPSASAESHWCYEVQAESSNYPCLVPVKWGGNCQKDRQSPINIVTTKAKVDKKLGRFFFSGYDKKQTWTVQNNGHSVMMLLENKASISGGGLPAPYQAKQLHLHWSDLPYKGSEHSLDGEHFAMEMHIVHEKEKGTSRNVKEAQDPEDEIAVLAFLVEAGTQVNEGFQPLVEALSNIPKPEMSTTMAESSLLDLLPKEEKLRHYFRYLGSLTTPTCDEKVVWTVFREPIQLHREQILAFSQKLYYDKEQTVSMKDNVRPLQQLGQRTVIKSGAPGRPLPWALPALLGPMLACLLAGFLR

MCF7 [2] = experiment: Induction of apoptosis in human MCF7 cells assessed as decrease in Bcl-2 expression at IC50 by ELISA relative to control; format: functional; set-up: scale not given: the % may be the effect or the level left
In short: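 MCF-7 cells were treated alongside a 1% DMSO control. Bcl-2 protein was measured with a colorimetric ELISA kit and reported in ng/ml. Data are mean ± SD of three separate experiments, and significance versus control was set at P < 0.05.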

Carbonic anhydrase 2 = Carbonic anhydrase 2 (Homo sapiens, UniProt P00918); experiment: Inhibition of human cytosolic carbonic anhydrase 2 by stopped-flow CO2 hydrase assay
Carbonic anhydrase 1 = Carbonic anhydrase 1 (Homo sapiens, UniProt P00915); experiment: Inhibition of human cytosolic carbonic anhydrase 1 by stopped-flow CO2 hydrase assay
Carbonic anhydrase 1, sequence (P00915 whole entry): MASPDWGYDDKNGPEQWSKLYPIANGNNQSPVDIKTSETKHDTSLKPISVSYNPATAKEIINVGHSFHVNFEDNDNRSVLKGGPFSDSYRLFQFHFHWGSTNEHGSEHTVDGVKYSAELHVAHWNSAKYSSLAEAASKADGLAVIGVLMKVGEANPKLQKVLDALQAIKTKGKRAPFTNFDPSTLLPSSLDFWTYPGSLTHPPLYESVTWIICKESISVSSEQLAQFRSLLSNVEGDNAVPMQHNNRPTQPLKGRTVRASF

Row | SMILES | Ki (Carbonic anhydrase 9) [µM] | IC50 (MCF7 [1]) [µM] | IC50 (Caco-2) [µM] | Ki (Carbonic anhydrase 4) [µM] | Ki (Carbonic anhydrase 2) [µM] | Ki (Carbonic anhydrase 1) [µM] | Activity (MCF7 [2]) [%]
1 | Cc1cc(C)c2c(c1)/C(=C1/S/C(=N/c3ccc(S(N)(=O)=O)cc3)NC1=O)C(=O)N2 | 0.1 | > 200 | 146 | – | – | – | –
2 | NS(=O)(=O)c1ccc(/N=C2\NC(=O)/C(=C3/C(=O)Nc4ccc(Br)cc43)S2)cc1 | 0.0666 | 11.3 | 42.3 | – | – | – | –
3 | NS(=O)(=O)c1ccc(/N=C2\NC(=O)/C(=C3/C(=O)N(Cc4ccccc4)c4ccc(Br)cc43)S2)cc1 | 0.321 | > 200 | 57.8 | – | – | – | –
4 | CN1C(=O)/C(=C2\S/C(=N/c3ccc(S(N)(=O)=O)cc3)NC2=O)c2cc(Br)ccc21 | 0.0389 | 196 | 13.2 | – | – | – | –
5 | CN1C(=O)/C(=C2\S/C(=N/c3ccc(S(N)(=O)=O)cc3)NC2=O)c2ccccc21 | 0.146 | 51.9 | 163 | – | – | – | –
6 | NS(=O)(=O)c1ccc(/N=C2\NC(=O)/C(=C3/C(=O)Nc4ccc(F)cc43)S2)cc1 | 0.0266 | 20.5 | 59.9 | – | – | – | –
7 | COc1ccc2c(c1)/C(=C1/S/C(=N/c3ccc(S(N)(=O)=O)cc3)NC1=O)C(=O)N2 | 0.0231 | 125 | 98.3 | > 10 | – | – | –
8 | Cc1ccc2c(c1)/C(=C1/S/C(=N/c3ccc(S(N)(=O)=O)cc3)NC1=O)C(=O)N2 | 0.0721 | > 200 | 174 | – | – | – | –
9 | NS(=O)(=O)c1ccc(/N=C2\NC(=O)/C(=C3/C(=O)N(Cc4ccccc4)c4ccc(Cl)cc43)S2)cc1 | 0.0906 | 124 | 13.7 | – | – | – | –
10 | NS(=O)(=O)c1ccc(/N=C2\NC(=O)/C(=C3/C(=O)Nc4ccc([N+](=O)[O-])cc43)S2)cc1 | 0.0341 | > 200 | 13.8 | – | – | – | –
11 | CN1C(=O)/C(=C2\S/C(=N/c3ccc(S(N)(=O)=O)cc3)NC2=O)c2cc(Cl)ccc21 | 0.123 | > 200 | 42.3 | – | – | – | –
12 | COc1cccc2c1C(=O)c1c(O)c3c(c(O)c1C2=O)C[C@@](O)(C(=O)CO)C[C@@H]3O[C@H]1C[C@H](N)[C@H](O)[C@H](C)O1 [DOXORUBICIN] | – | – | 3.83 | – | – | – | –
13 | NS(=O)(=O)c1ccc(/N=C2\NC(=O)/C(=C3/C(=O)N(Cc4ccccc4)c4ccccc43)S2)cc1 | 0.117 | > 200 | > 200 | – | – | – | –
14 | NS(=O)(=O)c1ccc(/N=C2\NC(=O)/C(=C3/C(=O)Nc4ccc(Cl)cc43)S2)cc1 | 0.0624 | 3.96 | 20.3 | – | – | – | 45
15 | NS(=O)(=O)c1ccc(/N=C2\NC(=O)/C(=C3/C(=O)Nc4ccccc43)S2)cc1 | 0.047 | > 200 | > 200 | > 10 | 0.023 | 0.631 | –

More lines, main results first:

Row | Ki (Carbonic anhydrase 9) [µM] | IC50 (MCF7 [1]) [µM] | IC50 (Caco-2) [µM] | Ki (Carbonic anhydrase 4) [µM] | Ki (Carbonic anhydrase 2) [µM] | Ki (Carbonic anhydrase 1) [µM] | SMILES | Activity (MCF7 [2]) [%]
16 | 0.0177 | – | – | – | – | – | NS(=O)(=O)c1cccc(/N=C2\NC(=O)CS2)c1 | –
17 | 0.0159 | > 200 | 10.8 | – | – | – | NS(=O)(=O)c1cccc(/N=C2\NC(=O)/C(=C3/C(=O)Nc4ccc(Br)cc43)S2)c1 | –
18 | 0.0247 | > 200 | 8.39 | – | – | – | COc1ccc2c(c1)/C(=C1/S/C(=N/c3cccc(S(N)(=O)=O)c3)NC1=O)C(=O)N2 | –
19 | 0.0045 | – | – | – | – | – | NS(=O)(=O)c1ccc(NC2=NC(=O)CS2)cc1 | –
20 | 0.048 | > 200 | 20.6 | – | – | – | NS(=O)(=O)c1cccc(/N=C2\NC(=O)/C(=C3/C(=O)Nc4ccc([N+](=O)[O-])cc43)S2)c1 | –
21 | 0.17 | > 200 | 103 | – | – | – | NS(=O)(=O)c1cccc(/N=C2\NC(=O)/C(=C3/C(=O)N(Cc4ccccc4)c4ccccc43)S2)c1 | –
22 | 0.0161 | > 200 | 12.1 | – | – | – | NS(=O)(=O)c1cccc(/N=C2\NC(=O)/C(=C3/C(=O)Nc4ccccc43)S2)c1 | –
23 | 0.062 | > 200 | 5.87 | – | – | – | NS(=O)(=O)c1cccc(/N=C2\NC(=O)/C(=C3/C(=O)Nc4ccc(Cl)cc43)S2)c1 | –
